Laboratory results reported in ChEMBL document CHEMBL1147841, “Synthesis and biological study of 2-amino-4-aryl-5-chloropyrimidine analogues as inhibitors of VEGFR-2 and cyclin dependent kinase 1 (CDK1)” (Bioorg Med Chem Lett, 2007).

Assays:
[1] = biological target: Vascular endothelial growth factor receptor 2 (Homo sapiens, UniProt P35968); assay: Inhibition of VEGFR2
[2] = biological target: Cyclin-dependent kinase 1 (Homo sapiens, UniProt P06493); assay: Inhibition of CDK1
[3] = tested on: A-375; assay: Antiproliferative activity against human A375 cells; assay type: functional, cell-based
[4] = tested on: HCT-116; assay: Antiproliferative activity against human HCT116 cells; assay type: functional, cell-based
[5] = tested on: HeLa; assay: Antiproliferative activity against human HeLa cells; assay type: functional, cell-based
[6] = Bioavailability in Sprague-Dawley rat at 10 mg/kg, po; assay type: ADME, organism-based; conditions: in vivo
Summary of the method: (§1)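 Male Sprague-Dawley rats were given single doses orally at 10 mg/kg in 0.5% Methocel and intravenously at 2 mg/kg in 10% Solutol. Plasma concentrations were followed to derive AUC (µM h), Cmax (µM), half-life (h), clearance (mL/min/kg), steady-state volume of distribution (L/kg) and oral bioavailability (%).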

[7] = Half life in Sprague-Dawley rat at 10 mg/kg, po; assay type: ADME, organism-based; parameters: dose 10 mg/kg, route oral; conditions: in vivo; summary of the method: as §1
[8] = Cmax in Sprague-Dawley rat at 10 mg/kg, po; assay type: ADME, organism-based; parameters: dose 10 mg/kg, route oral; conditions: in vivo; summary of the method: as §1
[9] = AUC in Sprague-Dawley rat at 10 mg/kg, po; assay type: ADME, organism-based; parameters: dose 10 mg/kg, route oral; conditions: plasma; summary of the method: as §1
[10] = Half life in Sprague-Dawley rat at 2 mg/kg, iv; assay type: ADME, organism-based; parameters: dose 2 mg/kg, route intravenous; conditions: in vivo; summary of the method: as §1
[11] = Cmax in Sprague-Dawley rat at 2 mg/kg, iv; assay type: ADME, organism-based; parameters: dose 2 mg/kg, route intravenous; conditions: in vivo; summary of the method: as §1
[12] = AUC in Sprague-Dawley rat at 2 mg/kg, iv; assay type: ADME, organism-based; parameters: dose 2 mg/kg, route intravenous; conditions: plasma; summary of the method: as §1
[13] = Clearance in Sprague-Dawley rat; assay type: ADME, organism-based; conditions: in vivo; summary of the method: as §1
[14] = Volume of distribution at steady state in Sprague-Dawley rat; assay type: ADME, organism-based; conditions: in vivo, read-out: Vss; summary of the method: as §1

Sequence of Cyclin-dependent kinase 1 (P06493 whole entry): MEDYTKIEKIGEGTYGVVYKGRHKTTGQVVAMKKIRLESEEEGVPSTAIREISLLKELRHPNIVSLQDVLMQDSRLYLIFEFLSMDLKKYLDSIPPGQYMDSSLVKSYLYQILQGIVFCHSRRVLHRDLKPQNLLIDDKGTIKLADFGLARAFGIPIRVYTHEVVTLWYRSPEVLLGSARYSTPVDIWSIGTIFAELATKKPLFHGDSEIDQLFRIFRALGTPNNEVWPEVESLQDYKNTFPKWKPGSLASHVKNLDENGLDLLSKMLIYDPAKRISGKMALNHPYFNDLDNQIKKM
Sequence of Vascular endothelial growth factor receptor 2 (P35968 whole entry): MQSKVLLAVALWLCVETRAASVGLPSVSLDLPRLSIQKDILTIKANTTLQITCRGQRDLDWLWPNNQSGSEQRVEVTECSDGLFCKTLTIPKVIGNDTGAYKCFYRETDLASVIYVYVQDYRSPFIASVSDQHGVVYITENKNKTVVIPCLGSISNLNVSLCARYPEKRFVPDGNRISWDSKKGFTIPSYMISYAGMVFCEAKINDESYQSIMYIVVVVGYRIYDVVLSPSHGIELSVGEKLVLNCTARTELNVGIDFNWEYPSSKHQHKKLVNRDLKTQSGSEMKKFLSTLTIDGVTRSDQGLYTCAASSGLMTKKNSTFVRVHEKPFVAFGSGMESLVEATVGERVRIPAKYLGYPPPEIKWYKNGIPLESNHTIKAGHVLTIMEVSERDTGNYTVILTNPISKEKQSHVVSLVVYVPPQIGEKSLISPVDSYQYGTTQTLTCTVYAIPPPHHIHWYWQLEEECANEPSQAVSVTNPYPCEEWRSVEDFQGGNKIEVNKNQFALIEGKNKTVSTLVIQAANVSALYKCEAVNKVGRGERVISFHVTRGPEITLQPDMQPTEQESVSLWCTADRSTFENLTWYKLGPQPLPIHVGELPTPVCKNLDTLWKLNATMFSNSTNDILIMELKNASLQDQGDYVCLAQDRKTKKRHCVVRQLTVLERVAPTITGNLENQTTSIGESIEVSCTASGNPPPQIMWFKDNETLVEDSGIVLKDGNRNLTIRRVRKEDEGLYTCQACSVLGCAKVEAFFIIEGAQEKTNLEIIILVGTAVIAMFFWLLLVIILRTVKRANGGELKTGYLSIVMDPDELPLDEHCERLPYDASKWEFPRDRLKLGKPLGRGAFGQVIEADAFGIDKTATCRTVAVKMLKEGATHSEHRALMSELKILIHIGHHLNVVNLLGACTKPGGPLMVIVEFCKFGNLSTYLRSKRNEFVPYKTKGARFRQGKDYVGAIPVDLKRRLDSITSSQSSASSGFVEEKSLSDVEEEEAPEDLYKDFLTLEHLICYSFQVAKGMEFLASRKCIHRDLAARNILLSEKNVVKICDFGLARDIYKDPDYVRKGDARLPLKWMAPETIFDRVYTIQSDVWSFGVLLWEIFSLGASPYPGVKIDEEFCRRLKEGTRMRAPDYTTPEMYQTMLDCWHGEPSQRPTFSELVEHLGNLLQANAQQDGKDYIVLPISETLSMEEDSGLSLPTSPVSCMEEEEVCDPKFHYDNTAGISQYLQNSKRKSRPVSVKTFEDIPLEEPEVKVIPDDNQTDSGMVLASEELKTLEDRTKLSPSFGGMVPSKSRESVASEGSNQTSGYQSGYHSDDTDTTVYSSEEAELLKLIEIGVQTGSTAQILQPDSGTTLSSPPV

SMILES	IC50 [1] [nM]	IC50 [2] [nM]	IC50 [3] [nM]	IC50 [4] [nM]	IC50 [5] [nM]	bioavailability [6] [%]	half-life [7] [h]	Cmax [8] [nM]	AUC [9] [µM·h]	half-life [10] [h]	Cmax [11] [nM]	AUC [12] [µM·h]	clearance [13] [mL/min/kg]	Vd [14] [L/kg]
CC(C)(N)c1ccc(-c2nc(Nc3ccc(CCO)cc3)ncc2Cl)cc1	69	687	1370	1600	2920	55	4.5	1110	7.65	4.9	1430	2.77	34	10.7
CC(C)(N)c1ccc(-c2nc(Nc3ccc(CCN4CCCC4)cc3)ncc2Cl)cc1	26	808	247	359	339									
CC(C)(N)c1ccc(-c2nc(Nc3ccc(CCN4CCOCC4)cc3)ncc2Cl)cc1	148	2770	3170	3220	3010									
CN(C)CCc1ccc(Nc2ncc(Cl)c(-c3n[nH]c4ccccc34)n2)cc1	314	781	3970	3760	3060									
CN1CCN(CCc2ccc(Nc3ncc(Cl)c(-c4c[nH]c5ccccc45)n3)cc2)CC1	7	180	3930	3050	3330									
Clc1cnc(Nc2ccc(CCN3CCCC3)cc2)nc1-c1ccc2cc[nH]c2c1	16	1540	1970	1680	973	70	2.6	720	5.74	3.9	670	1.63	51	16.3
CN(C)CCc1ccc(Nc2ncc(Cl)c(-c3cccs3)n2)cc1	159	461	16	228	1240									
CC(C)(N)c1ccc(-c2nc(Nc3cccc(Br)c3)ncc2Cl)cc1	348	1040	2610	3690	3350									
Cc1nc(C)c(-c2nc(Nc3ccc(CCN(C)C)cc3)ncc2Cl)s1	797	439	399	391	431									
CN(C)CCc1ccc(Nc2ncc(Cl)c(-c3c[nH]c4ccccc34)n2)cc1	7	48	50	84	75									
CN(C)CCc1ccc(Nc2ncc(Cl)c(-c3ccc4[nH]ccc4c3)n2)cc1	103	847	30	321	596									
CN(C)CCc1ccc(Nc2ncc(Cl)c(-c3ccc4cc[nH]c4c3)n2)cc1	15	1770	336	446	472									
CN(C)CCc1ccc(Nc2ncc(Cl)c(-c3cccc4cc[nH]c34)n2)cc1	455	334	774	470	1290									
CN1CCN(CCc2ccc(Nc3ncc(Cl)c(-c4ccc(C(C)(C)N)cc4)n3)cc2)CC1	76	1610	868	1300	811									
CN(C)CCc1ccc(Nc2ncc(Cl)c(-c3cccc4[nH]ccc34)n2)cc1	216	540	210	84	292									
CNCCc1ccc(Nc2ncc(Cl)c(-c3ccc(C(C)(C)N)cc3)n2)cc1	33	1060	175	885	542									
CN(C)CCc1ccc(Nc2ncc(Cl)c(-c3ccc(C(C)(C)N)cc3)n2)cc1	19	1140	163	1680	500									
CCN1CCN(CCc2ccc(Nc3ncc(Cl)c(-c4ccc5cc[nH]c5c4)n3)cc2)CC1	37	1240	2570	2450	2080	40	4.6	590	6.12	5.8	960	3.06	25	10.1
